{"data": "Published values gathered from unrelated publications", "SLC6A3": "Sodium-dependent dopamine transporter (SLC6A3, Homo sapiens, UniProt Q01959)", "DRD3": "D(3) dopamine receptor (DRD3, Homo sapiens, UniProt P35462)", "PDE10A": "cAMP and cAMP-inhibited cGMP 3',5'-cyclic phosphodiesterase 10A (PDE10A, Homo sapiens, UniProt Q9Y233)"}
{"Compound": "OC[C@@]12C[C@@H]1[C@@H](n1cnc3c(NC(C4CCC4)C4CCC4)nc(C#Cc4ccc(Cl)s4)nc31)[C@H](O)[C@@H]2O", "target": "SLC6A3", "assay": "ligand displacement, radioligand", "conditions": "10 µM", "measurement": "inhibition", "value": "78%"}
{"Compound": "Cc1[nH]cc(S(=O)(=O)Nc2ccc(C(F)(F)F)c(Cl)c2)c1C(=O)N1CCC(F)(F)C1", "target": "DRD3", "assay": "β-arrestin recruitment, agonist", "conditions": "90 min", "measurement": "Emax", "value": "91%"}
{"Compound": "COc1cc2ncnc(C(=O)c3cccc4ccccc34)c2cc1OC", "target": "PDE10A", "assay": "enzyme activity, inhibitor, FP", "conditions": "0.1 µM", "measurement": "inhibition", "value": "52%"}
{"Compound": "CSc1nc(NCCC2CC2)c2ncn([C@H]3[C@H](O)[C@H](O)[C@@H]4C[C@@H]43)c2n1", "target": "SLC6A3", "assay": "ligand displacement, radioligand", "conditions": "10 µM", "measurement": "inhibition", "value": "16%"}
{"Compound": "COc1cc2ncnc(Cc3cccc(-c4ccncc4)c3)c2cc1OC", "target": "PDE10A", "assay": "enzyme activity, inhibitor, FP", "conditions": "0.1 µM", "measurement": "inhibition", "value": "57%"}
{"Compound": "Cc1[nH]c(C)c(S(=O)(=O)Nc2ccc(Cl)c(Cl)c2Cl)c1C(=O)N1CCC(F)(F)C1", "target": "DRD3", "assay": "β-arrestin recruitment, agonist", "conditions": "90 min", "measurement": "Emax", "value": "92%"}
{"Compound": "COc1ccc2nccc(Cc3cccc(-c4ccc(C(=O)O)cc4)c3)c2c1", "target": "PDE10A", "assay": "enzyme activity, inhibitor, FP", "conditions": "0.1 µM", "measurement": "inhibition", "value": "11%"}
{"Compound": "CCCCC(=O)Nc1ccc(-c2ccc3ncn(CCC)c(=O)c3c2)cn1", "target": "Discoidin domain-containing receptor 2 (DDR2, Homo sapiens, UniProt Q16832)", "assay": "binding, competition with immobilised ligand", "conditions": "0.5 µM", "measurement": "remaining binding", "value": "100%"}
{"Compound": "Cc1[nH]c(C)c(S(=O)(=O)Nc2ccc(Cl)c(C(F)(F)F)c2)c1C(=O)N1CCCC1", "target": "DRD3", "assay": "β-arrestin recruitment, agonist", "conditions": "90 min", "measurement": "Emax", "value": "88%"}
{"Compound": "CCOC(=O)C12CC1C(n1ccc3c(NCCCc4ccccc4)nc(C#Cc4ccc(Cl)s4)nc31)C(O)C2O (stereo not shown)", "target": "SLC6A3", "assay": "ligand displacement, radioligand", "conditions": "10 µM", "measurement": "inhibition", "value": "61%"}
{"Compound": "Cc1[nH]c(C)c(S(=O)(=O)Nc2ccc(C(=O)C(F)(F)F)c(Cl)c2)c1C(=O)N1CCC(F)(F)C1", "target": "DRD3", "assay": "β-arrestin recruitment, agonist", "conditions": "90 min", "measurement": "Emax", "value": "96%"}
{"Compound": "C1=C/COCc2cc(ccc2OCCN2CCCC2)Nc2nccc(n2)-c2cccc(c2)COC/1", "target": "Calcium/calmodulin-dependent protein kinase type IV (CAMK4, Homo sapiens, UniProt Q16566)", "assay": "binding", "conditions": "0.1 µM", "measurement": "remaining binding", "value": "100%"}
{"Compound": "Cc1[nH]c(C)c(S(=O)(=O)Nc2ccc(C(C)C)cc2)c1C(=O)N1CCCC1", "target": "DRD3", "assay": "β-arrestin recruitment, agonist", "conditions": "90 min", "measurement": "Emax", "value": "96%"}
{"Compound": "OC[C@@]12C[C@@H]1[C@@H](n1cnc3c(N[C@@H](C4CCC4)C4CC4)nc(C#Cc4ccc(Cl)s4)nc31)[C@H](O)[C@@H]2O", "target": "SLC6A3", "assay": "ligand displacement, radioligand", "conditions": "10 µM", "measurement": "inhibition", "value": "80%"}
{"Compound": "Cc1[nH]c(C)c(S(=O)(=O)Nc2ccc(C(F)(F)F)c(Cl)c2)c1C(=O)N1CC(F)(F)C(F)(F)C1", "target": "DRD3", "assay": "β-arrestin recruitment, agonist", "conditions": "90 min", "measurement": "Emax", "value": "100%"}
{"Compound": "CCOC(=O)C12CC1C(n1ccc3c(NC4CC4)nc(C#Cc4ccccc4)nc31)C(O)C2O (stereo not shown)", "target": "SLC6A3", "assay": "ligand displacement, radioligand", "conditions": "10 µM", "measurement": "inhibition", "value": "-260%"}
{"Compound": "COc1ccc2oc(-c3ccc4nc(N)oc4c3)c/c(=N\\c3ccccc3NC(=O)CCN)c2c1", "target": "Activated CDC42 kinase 1 (TNK2, Homo sapiens, UniProt Q07912)", "assay": "binding", "conditions": "1 µM", "measurement": "remaining binding", "value": "100%"}
{"Compound": "COc1ccc2nccc(Cc3ccc(OC)c(OC)c3)c2c1", "target": "PDE10A", "assay": "enzyme activity, inhibitor, FP", "conditions": "0.1 µM", "measurement": "inhibition", "value": "3%"}
{"Compound": "Cc1[nH]c(C)c(S(=O)(=O)Nc2ccc(C(F)(F)F)c(Cl)c2)c1C(=O)N1CCC(F)(F)C1", "target": "DRD3", "assay": "β-arrestin recruitment, agonist", "conditions": "90 min", "measurement": "Emax", "value": "103%"}
{"Compound": "COc1ccc2c(Cc3ccc(OC)c(OC)c3)ccnc2c1", "target": "PDE10A", "assay": "enzyme activity, inhibitor, FP", "conditions": "0.1 µM", "measurement": "inhibition", "value": "33%"}
{"Compound": "CCOC(=O)[C@@]12C[C@@H]1[C@@H](n1cnc3c(Nc4ccccc4)nc(I)nc31)[C@H](O)[C@@H]2O", "target": "SLC6A3", "assay": "ligand displacement, radioligand", "conditions": "10 µM", "measurement": "inhibition", "value": "32%"}
{"Compound": "c1ccc2c(Cc3ccc4cn(C5COC5)nc4c3)nccc2c1", "target": "PDE10A", "assay": "enzyme activity, inhibitor, FP", "conditions": "0.1 µM", "measurement": "inhibition", "value": "0%"}
{"Compound": "Cc1[nH]c(C)c(S(=O)(=O)Nc2ccc([N+](=O)[O-])c(Cl)c2)c1C(=O)N1CCC(F)(F)C1", "target": "DRD3", "assay": "β-arrestin recruitment, agonist", "conditions": "90 min", "measurement": "Emax", "value": "101%"}
{"Compound": "c1ccc(-c2cccc(Cc3ccnc4ccccc34)c2)cc1", "target": "PDE10A", "assay": "enzyme activity, inhibitor, FP", "conditions": "0.1 µM", "measurement": "inhibition", "value": "0%"}
{"Compound": "N#C[C@@]12C[C@@H]1[C@@H](n1cnc3c(Nc4ccccc4)nc(C#Cc4ccc(Cl)s4)nc31)[C@H](O)[C@@H]2O", "target": "SLC6A3", "assay": "ligand displacement, radioligand", "conditions": "10 µM", "measurement": "inhibition", "value": "74%"}
{"Compound": "COc1ccc2nccc(Cc3cccc(-c4ccc(CO)cc4)c3)c2c1", "target": "PDE10A", "assay": "enzyme activity, inhibitor, FP", "conditions": "0.1 µM", "measurement": "inhibition", "value": "0%"}
{"Compound": "CCOC(=O)[C@@]12C[C@@H]1[C@@H](n1cnc3c(NCCO)nc(I)nc31)[C@H](O)[C@@H]2O", "target": "SLC6A3", "assay": "ligand displacement, radioligand", "conditions": "10 µM", "measurement": "inhibition", "value": "20%"}
{"Compound": "Cc1cc(O)c(-c2ccc([C@@H](C)CN(C)C)cc2)c2c1[nH]c(=O)c1sccc12", "target": "Cyclin-dependent kinase 12 (CDK12, Homo sapiens, UniProt Q9NYV4)", "assay": "enzyme activity, inhibitor", "conditions": "0.1 µM", "measurement": "inhibition", "value": "0.174%"}
